# Bioassay records (PubChem BioAssay)
# Shown are actives, neighbours in structure and some others; about 7.4% of the full set was active somewhere.
# JNK3 inh – inhibitors of human JNK3 kinase | P53779 | purified JNK3 kinase activity, HTS | inhibition, % at 8 µM | 60,000 compounds, 0.61% hits; in the data active = inhibition above about 17%;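 note: 0% = DMSO and 100% = reference inhibitor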
# Target sequence (P53779 whole entry, looked up): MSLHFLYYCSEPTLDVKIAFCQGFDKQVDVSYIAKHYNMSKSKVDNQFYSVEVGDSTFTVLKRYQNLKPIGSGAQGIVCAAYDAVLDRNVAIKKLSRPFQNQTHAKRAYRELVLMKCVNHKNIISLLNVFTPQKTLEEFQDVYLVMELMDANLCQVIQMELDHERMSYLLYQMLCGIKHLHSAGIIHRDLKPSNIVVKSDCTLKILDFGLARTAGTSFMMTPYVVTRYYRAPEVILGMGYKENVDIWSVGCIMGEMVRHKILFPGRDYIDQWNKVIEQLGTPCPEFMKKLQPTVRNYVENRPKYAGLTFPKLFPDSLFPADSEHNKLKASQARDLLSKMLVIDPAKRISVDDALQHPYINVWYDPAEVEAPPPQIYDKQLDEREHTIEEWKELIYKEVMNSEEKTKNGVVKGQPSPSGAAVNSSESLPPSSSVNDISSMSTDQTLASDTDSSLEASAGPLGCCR
# S1P3 ag – S1P3 (human) receptor agonism; Q99500; S1P3 NFAT-BLA reporter cells, FRET ratio; relative to 1 µM S1P, basal subtracted; activation, % at 4.5 µM; 60,000 compounds, 0.1% hits;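 active = activation above the screen-wide mean plus 3 SD, cut at about 4.5% in these data, passing the limit was not always enough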
#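 Assay system: stable CHO line with human S1P3, Gα16, NFAT-BLA reporter; Detection: FRET β-lactamase substrate fluorescence, excitation 405 nm, 460/535 nm emission ratio, background-subtracted; Read-out: percent activation versus median 1 µM S1P response, basal-subtracted, per plate; Incubation: cells plated overnight, compound 4 h 37 °C, substrate 2 h RT.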
# M1 ag – M1 muscarinic receptor agonism | 64,000 compounds, 3% hits | CHO-M1 cells, Fluo-4 calcium fluorescence, agonist mode; hits give high values | B-score at 10 µM;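 active = fluorescence rise, raw or as B-score row- and column-corrected plate score, outside the 99.7% band of its plate's samples, either direction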
# S1P1 ag pot – activates or potentiates agonism at human S1P1 receptor | P21453 | S1P1 CRE-bla cells, forskolin, beta-lactamase FRET, potentiator mode; S1P1 agonist co-added at EC20, 2 nM; 100% = saturating reference agonist, 0% = basal | activation, % at 9.5 µM | 56,000 compounds, 0.57% hits;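 active = activation above a cutoff set at the mean activation of all tested compounds plus 3 SD, cut at about 54% in these data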;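 note: forskolin at 4 µM as EC80 and the EC20 agonist is SEW2871; 100% = SEW2871 at its EC100 plus forskolin at EC80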
# Jurkat viability – reduces viability or proliferation of Jurkat cells | Jurkat E6.1 viability, ATP luminescence, 48 h | inhibition, % at 4 µM | 56,000 compounds, 1.2% hits | AID 463;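 active = inhibition above the mean inhibition of all tested compounds plus 3 SD, cut at about 28% in these data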
# M1 antagonist – M1 muscarinic receptor (rat) antagonism | B-score at 10 µM | 64,000 compounds, 3.4% hits | P08482 | AID 628 | CHO-M1 cells, Fluo-4 calcium, ACh EC80 antagonist mode; hits give low values;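 active = calcium fluorescence response, raw or row-and-column corrected B-score, differing from the plate sample mean either way at a set confidence level, mostly lower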
# M1 agonist conf – confirmation of rat M1 muscarinic receptor agonists | CHO-M1 cells, Fluo-4 calcium fluorescence, agonist mode; actives lie on both sides | fluorescence change (max-min) at 10 µM | 1,700 compounds, 19% hits | AID 1488 | shares compounds with M1 ag;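 active = fluorescence change differs from the solvent-only DMSO control mean at a set confidence level in both duplicate runs; inconclusive = differs from solvent-only control mean in just one of two runs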;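 note: an EC20 dose of acetylcholine follows compound addition during the same imaging run; raw fluorescence intensity difference in instrument units with no normalization to controls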
# M4 agonist ctr – rat M4 muscarinic agonism, M1 counter-screen. shares compounds with M1 ag. CHO M4/Gqi5 cells, Fluo-4 calcium fluorescence, agonist mode; actives lie on both sides. fluorescence change (max-min) at 10 µM. 1,700 compounds, 9% hits;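 active = fluorescence change differing from the plate's solvent-only control wells at 99.7% confidence in both duplicates, whether higher or lower; inconclusive = differs from solvent controls in only one of two duplicates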
# The depositor's hits bear a star; ? = inconclusive; / = no result given.
SMILES,JNK3 inh,S1P3 ag,M1 ag,S1P1 ag pot,Jurkat viability,M1 antagonist,others
O=C(NCCCN1CCOCC1)c1cc(-c2ccc(Br)cc2)on1,-7,0,2.2*,-31,-4,-0.5,M1 agonist conf=?;M4 agonist ctr=-44
CSc1ccc2[nH]c(=O)cc(C)c2c1,5,-1,1.2,-10,-1,0.26,
Cc1ccc(C)c(S(=O)(=O)C(C#N)c2nc3ccccc3nc2N2CCCC2)c1 (stereo not drawn),-2,-1,-1,9,2,-0.21,
O=C(NCCc1ccc(Cl)cc1)C1CCN(S(=O)(=O)N2CCC3(CC2)OCCO3)CC1,0,1,-0.52,-2,0,0.046,
COc1ccc(Br)cc1C1CC(=O)N2CN(C)CSC2=C1C#N (stereo not drawn),1,0,0.81,-5,-6,1.4,
CCN1CCN(c2ncc(C(=O)N3CCN(c4ccccc4OC)CC3)c3ccccc23)CC1,0,0,-1,4,-4,-10*,
CCOC(=O)c1ccc(NC(=O)Nc2ccc(OC)c(OC)c2)cc1,1,-1,7.3*,/,1,-0.44,M1 agonist conf=-22*;M4 agonist ctr=?
COc1ccc(CCNC(=O)CSc2nnc(CNc3ccc(Cl)cc3)o2)cc1OC,0,0,-2.2*,22,7,0.015,M1 agonist conf=-15;M4 agonist ctr=-64
CCOc1cc(CNc2ncc(-c3ccc(OC)cc3)n2C)ccc1O,-3,0,-0.2,15,3,-1.4,
S=c1[nH]nc(-c2ccco2)n1C1CCCCC1,2,-2,-0.13,-3,/,-0.92,
CCN1/C(=C/C(C)=O)Sc2ccc(OC)cc21,-3,-2,0.15,11,2,-0.93,
CCN(C(=O)COc1cc(=O)n(CC)c2ccccc12)c1cccc(Cl)c1,-1,0,4.4*,-1,1,-0.75,M1 agonist conf=-15;M4 agonist ctr=-28
CCOc1ccc(C2C=C(c3ccc(F)cc3)Nc3ncnn32)cc1 (stereo not drawn),10,0,25*,/,4,-0.6,M1 agonist conf=146*;M4 agonist ctr=94
COc1ccc(N2CCN(C(c3ccccc3)c3sc4nc(C)nn4c3O)CC2)cc1 (stereo not drawn),-4,-1,0.12,5,2,0.16,
O=c1[nH]c(CN2CCCCC2)nc2c1C1(CCCC1)Cc1ccccc1-2,0,-4,-0.31,-17,/,0.075,
CCCn1c(SCC(N)=O)nnc1-c1ccco1,/,/,0.024,/,/,0.0098,
CCOC(=O)C1CCCN(C(=O)CCCn2nc(C)n3c(cc4sccc43)c2=O)C1 (stereo not drawn),14,-1,42*,-13,2,-0.67,M1 agonist conf=335*;M4 agonist ctr=?
COc1ccc(-c2[nH]ncc2-c2ccc3c(c2)OCCO3)c(O)c1,-8,-1,0.037,91*,8,0.64,
Cc1ccc(OC(C)c2nnc(N)s2)cc1Cl (stereo not drawn),0,0,2.5*,-10,9,-0.092,M1 agonist conf=-20*;M4 agonist ctr=-58
Cc1ccc2[nH]c(=O)c(CN(Cc3ccco3)C(=O)c3cccs3)cc2c1,-6,0,0.57,-16,-1,-1.5,
COC(=O)C1=C(C)NC(=O)CC1c1cccc(Cl)c1Cl (stereo not drawn),-6,0,3.8*,-16,2,0.0012,M1 agonist conf=?;M4 agonist ctr=-47
CCOC(=O)CC(=O)CSc1nc2c(cc1C#N)CCCCC2,0,-5,-0.35,2,/,-0.96,
CCOC(=O)C1CCCN(CC(=O)Nc2c(C(=O)OC)[nH]c3ccc(Br)cc23)C1 (stereo not drawn),-31,0,-0.016,-1,7,1.1,
C=CCn1c(=O)/c(=C/c2ccc(Cl)cc2)s/c1=C(/C#N)c1nnc2n1CCCCC2,-2,0,4.3*,-7,-3,-0.29,M1 agonist conf=?;M4 agonist ctr=?
COc1ccc(C(=O)NCCn2cc(SCC(=O)Nc3cc(C)on3)c3ccccc32)cc1OC,3,0,3.5*,14,4,-0.16,M1 agonist conf=-27*;M4 agonist ctr=-53
SMILES,JNK3 inh,S1P3 ag,M1 ag,S1P1 ag pot,Jurkat viability,M1 antagonist,others
CC(C)c1cc(C(=O)Nc2ccc3c(c2)OCO3)no1,-5,0,-0.26,-10,-5,0.12,
CS(=O)(=O)N1CCC(C(=O)Nc2ccc(OCc3ccccc3)cc2)CC1,-1,-1,-0.17,/,5,0.93,
Nc1c(C(=O)c2ccccc2)oc2ccc(Br)cc12,11,0,-2.2*,-15,-8,0.63,M1 agonist conf=?;M4 agonist ctr=-36
CCn1c(=O)cc(SCC(=O)N2CCN(c3ccccc3OC)CC2)c2ccccc21,-1,1,4.5*,-9,-1,0.31,M1 agonist conf=?;M4 agonist ctr=-30
CCOc1ccc2nc(NC(=O)CS(=O)(=O)c3ccccc3)sc2c1,0,0,2.2*,/,-3,0.32,M1 agonist conf=-16;M4 agonist ctr=-38
CN1C(=O)CSc2ccc(NC(=O)N3CCc4ccccc43)cc21,2,2,2.8*,-10,1,-0.66,M1 agonist conf=-24;M4 agonist ctr=-48
CCNc1c2c3c(cccc3n(C)c1=O)C(=O)c1ccccc1-2,6,-1,357*,35,9,-17*,M1 agonist conf=3230*;M4 agonist ctr=2794*
CC(C)CN1C(=O)c2ccc(C(=O)Nc3ccncc3)cc2C1=O,5,0,5.2*,/,10,-1.1,M1 agonist conf=-17;M4 agonist ctr=-61
Cc1coc(NC(=O)CSc2nc(-c3ccncc3)cc(C(F)(F)F)c2C#N)n1,0,0,-0.52,-8,-3,0.049,
CCS(=O)(=O)NCC(c1cccnc1)N1CCN(c2ccc(F)cc2)CC1 (stereo not drawn),-2,0,5.1*,-10,-9,-0.55,M1 agonist conf=-11;M4 agonist ctr=-28
O=C(c1ccc(CS(=O)(=O)c2c(Cl)cccc2Cl)o1)N1CCN(c2ccccn2)CC1,0,-1,3.4*,-9,1,-3*,M1 agonist conf=-16;M4 agonist ctr=-24
CN(C)CC(=O)c1ccc(-c2ccccc2)cc1,1,-2,0.066,-16,5,-0.16,
C=CCn1c(N)c(C(=O)OCCC)c2nc3ccccc3nc21,0,0,1.3,-39,1,-0.01,
CCN1C(=O)/C(=C/N2CC(C)CC(C)C2)SC1=S (stereo not drawn),-3,-1,-1.1,-6,-4,-0.96,
O=C(C1CCCN(S(=O)(=O)c2cccc3cccnc23)C1)N1CCN(c2ccccc2F)CC1 (stereo not drawn),-6,-2,3.9,44,5,-1.4,
O=C(NCC(c1cccnc1)N1CCN(c2ccc(F)cc2)CC1)OCc1ccccc1 (stereo not drawn),/,/,1.6,/,/,-0.6,
CSc1nc(-c2ccco2)cc(-c2ccccc2)c1C#N,0,0,15*,-20,0,0.1,M1 agonist conf=?;M4 agonist ctr=?
CC(C(=O)O)C1SC(=O)NC1=O (stereo not drawn),/,/,3.6,/,/,0.93,
CC(C)(C)NC(=O)COC(=O)c1snc(C(=O)NC2CCCCC2)c1N,-4,0,4.9*,-2,29,-0.96*,M1 agonist conf=-20;M4 agonist ctr=?
CN1C(=O)CSc2ccc(NC(=O)N3CCN(c4ccccn4)CC3)cc21,-3,1,-1.1,-27,4,-0.76,
CCOCC(=O)N1CCCC(C(=O)OCC)C1 (stereo not drawn),-2,0,0.42,-16,-1,0.99,
C=CCNC(=O)c1cc(=O)c2ccccc2o1,7,0,-0.6,3,-10,0.69,
O=C(N1CCN(c2ccccn2)CC1)N1c2ccccc2Sc2ccccc21,-6,-1,0.28,8,69*,-1.5,
